Where two headings read alike, the source gives them in different places.
Experiments:
[1] = test system: MCF10A, the human breast epithelial cell line; assay: MTT cell viability assay, normal MCF10A cells; assay type: cell-based; conditions: 25 μM, 48 h
UACC903 melanoma cells = assay: Live/Dead assay, UACC903 cells; assay type: cell-based, human
Procedure, shortened: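 2 × 10^5 cells incubated with test compound (25 and 50 μM) for 24 h at 37 °C. Cells then stained with 5 μM ethidium homodimer plus 5 μM calcein-AM for 30 min at 37 °C. Imaged by fluorescence microscopy: green esterase-retained calcein marks live cells, red marks membrane-damaged dead cells. Percentage of dead cells quantified from images.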

UACC903 cells = assay: Annexin V and Caspase 3/7 activity assays; assay type: cell-based, human; conditions: UACC903, 24 h; for cells positive for Annexin V, Caspase 3/7 activity and 7-AAD: concentration not stated at place (25 and 50 μM tested)
Procedure, shortened: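 UACC903 cells exposed to test compound at 25 and 50 μM for 24 h. Floating and adherent cells analysed on a Muse cell analyzer using two kits. The Annexin V/7-AAD kit sorts cells into live, early apoptotic (Annexin V+/7-AAD−), late apoptotic (double positive) and necrotic (7-AAD only) quadrants. The caspase-3/7 kit uses NucView, a DEVD-linked DNA dye released by active caspase 3/7, plus 7-AAD as dead-cell marker.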

[2] = test system: PARP, Bcl-2, Bcl-xL, Survivin in CHL-1 and UACC903 melanoma cells; assay: Western blot of survival and apoptosis proteins; assay type: cell-based, human; conditions: CHL-1 and UACC903, 24 h
Procedure, shortened: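 CHL-1 and UACC903 cells (2 × 10^6) treated with test compound at set concentrations for 24 h. Whole-cell lysates resolved by SDS-PAGE and transferred to PVDF. Blots probed for PARP, […], survivin and Bcl-xL, with β-actin as loading control, and detected by enhanced chemiluminescence.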

[3] = test system: CHL-1 and UACC 903 melanoma cells; assay: MTT cell viability assay, values stated jointly for CHL-1 and UACC 903; assay type: cell-based; conditions: Homo sapiens, read-out: IC50, CHL-1 and UACC 903 stated jointly in text
Procedure, shortened: (§1)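 Cells kept in DMEM with 10% FBS and penicillin/streptomycin at 37 °C. Seeded at 3,000 cells/well and treated in triplicate with a test compound series (0.5–25 μM for 48 h; 72 h exposure also run for CHL-1/UACC 903). MTT (5 mg/mL stock in PBS) added for 3 h at 37 °C, formazan dissolved in DMSO, absorbance read at 570 nm with 630 nm background subtracted. IC50 from non-linear curve fits.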

[4] = test system: 1205Lu and A375M cell lines; assay: MTT cell viability assay, values stated jointly for 1205Lu and A375M; assay type: cell-based; conditions: Homo sapiens, 48 h, read-out: IC50, 1205Lu and A375M stated jointly in text
Procedure, shortened: as §1

[5] = test system: cancer cell lines (UACC903, MCF-7 and MDA-MB-231); assay: MTT cell viability at 25 μM, values stated jointly for cancer cell lines; assay type: cell-based; conditions: 48 h, read-out: cell viability of cancer cell lines
[6] = test system: Panc-1, MDA-MB-231, MCF-7 and HCT116 cells; assay type: cell-based; conditions: 48 h, read-out: IC50s against all the cell lines tested (Panc-1, MDA-MB-231, MCF-7, HCT116)
[7] = test system: CHL-1 (BRAF wild-type) melanoma cells; assay: MTT cell viability assay, CHL-1 melanoma cells; assay type: cell-based; conditions: Homo sapiens, CHL-1, 72 h, read-out: Melanoma cells IC50 (μM) CHL-1
[8] = test system: UACC 903 (BRAF-mutant) melanoma cells; assay: MTT cell viability assay, UACC 903 melanoma cells; assay type: cell-based; conditions: Homo sapiens, UACC-903, 72 h, read-out: Melanoma cells IC50 (μM) UACC 903

SMILES	potency towards melanoma cells (UACC903) as compared to normal MCF10A cells [1]	cell death in Live/Dead assay, human melanoma cells (UACC903 melanoma cells; 25 μM concentration, cell line not specified at place)	necrotic death (cells only positive for 7-AAD) (UACC903 cells)	cells positive for Annexin V, Caspase 3/7 activity and 7-AAD (UACC903 cells)	PARP cleavage (Western blot) [2]	levels of anti-apoptotic proteins Bcl-2, Bcl-xL and Survivin (Western blot) [2]	IC50 ([3]; 48 h) [µM]	IC50 ([3]; 72 h) [µM]	IC50 [4] [µM]	viability at 25 µM [5] [%]	IC50 [6] [µM]	cell death in Live/Dead assay, UACC903 (UACC903 melanoma cells; 25 μM, 24 h) [%]	IC50 [7] [µM]	IC50 [8] [µM]
O=C1NC(=S)NC(=O)C1=C/C=C/c1cccs1 [Compound 2b, 5-(3-Thiophen-2-yl-allylidene)-2-thioxo-dihydro-pyrimidine-4,6-dione]	three-fold more potent	65–70%	not detected	More than 70%	induced PARP cleavage	reduced the levels of anti-apoptotic proteins Bcl-2, Bcl-xL and Survivin in a dose-dependent manner	6.5 to 8.1	3.8 to 4	10.6 to 14.8	20 to 30				
O=C1NC(=S)NC(=O)C1=C/C=C/c1cccc2ccccc12 [Compound 2d, 5-(3-Naphthalen-1-yl-allylidene)-2-thioxo-dihydro-pyrimidine-4,6-dione]											3.6 to 7.9			
O=C1NC(=S)N(c2ccccc2)C(=O)/C1=C/C=C/c1cccs1 [Compound 8b, 1-Phenyl-5-(3-thiophen-2-yl-allylidene)-2-thioxo-dihydro-pyrimidine-4,6-dione]	three-fold more potent		not detected	More than 70%	induced PARP cleavage	reduced the levels of anti-apoptotic proteins Bcl-2, Bcl-xL and Survivin in a dose-dependent manner	6.5 to 8.1	3.8 to 4	10.6 to 14.8	20 to 30		25		
CCCS(=O)(=O)Nc1ccc(F)c(C(=O)c2c[nH]c3ncc(-c4ccc(Cl)cc4)cc23)c1F [PLX-4032, vemurafenib]													13.7 ± 1.7	3.6 ± 1.1
